Source: publication PMC3983135 (Bioconjugate Chemistry, 2014)
Values joined by “and” are separate entries in the source; they are usually repeats but may differ in a detail not shown here. Equal entries are not always repeated.

Experiment: CRRL conjugation kinetics of BQ with methoxyamine by UV–vis spectroscopy
Assay type: physicochemical
Conditions: PBS, room temperature
Procedure, shortened: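 BQ (200 μM) was reacted with excess methoxyamine (100 mM and other concentrations) in Dulbecco's PBS at room temperature. Readings were taken in quartz cells, starting immediately after mixing. Repeated UV-vis spectra tracked BQ at 248 nm and QO at 320 nm. Both traces were fitted to pseudo-first-order exponentials to give k′, and the slope of k′ versus [methoxyamine] gave the second-order rate constant.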

## O=C1C=CC(=O)C=C1 [BQ, benzoquinone]
BQ 200 μM, methoxyamine 100 mM, UV–vis (248 and 320 nm)
  pseudo-first-order k′ of conversion of BQ to QO: 4.2 × 10^–3 s^–1
From plot of k′ versus [methoxyamine], UV–vis
  second-order rate constant k for CRRL conjugation (BQ with CH3ONH2 to QO): 3.4 × 10^–2 (±6.5 × 10^–4) M^–1s^–1 and 3.41 × 10^–2 (±6.5 × 10^–4) M^–1s^–1
